Usually IC50 stands for the concentration at which inhibition is half-maximal. The inhibition is the relative decrease from the control value, in per cent. The low end stands for a weak effect, the high end for a strong effect.

For experiment [1], the target named is T1, Galectin-3 (Gallus gallus, UniProt A4GTP0).
T1 sequence (A4GTP0 whole entry): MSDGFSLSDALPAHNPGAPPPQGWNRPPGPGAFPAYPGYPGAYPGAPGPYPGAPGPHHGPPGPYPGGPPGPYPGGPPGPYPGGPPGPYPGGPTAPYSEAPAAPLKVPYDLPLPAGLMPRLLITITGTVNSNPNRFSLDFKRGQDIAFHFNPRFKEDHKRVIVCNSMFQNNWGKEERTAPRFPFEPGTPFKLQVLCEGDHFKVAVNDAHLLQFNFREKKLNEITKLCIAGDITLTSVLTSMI
The experiment is described as follows: Inhibition of binding of biotinylated chicken galectin-3 to surface immobilized asialofetuin by solid phase assay relative to free lactose. The method, boiled down: (§1)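 Asialofetuin was adsorbed to microtiter wells at a constant coating amount, and its N-glycans served as ligand. Biotinylated lectin at a lectin-specific concentration was added with inhibitor. IC50 (mM) was normalized to lactose, and potency was expressed relative to free lactose. Assays were run in triplicate across up to five independent series.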

Experiment [2] is described as follows: Inhibition of binding of biotinylated Viscum album agglutinin to surface immobilized asialofetuin by solid phase assay relative to free lactose. The method, boiled down: (§2)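 Asialofetuin was adsorbed to microtiter wells at a constant coating amount, and its N-glycans served as ligand. Biotinylated lectin at a lectin-specific concentration was added with inhibitor. Assays were run in triplicate across up to five independent series.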

The target in experiment [3] is T1, Galectin-3. Description: Inhibition of binding of biotinylated truncated chicken galectin-3 to surface immobilized asialofetuin by solid phase assay relative to free lactose. The method, boiled down:
as §2

In experiment [4] the target is T2, Beta-galactoside-binding lectin (Gallus gallus, UniProt P07583).
T2 sequence (P07583 whole entry): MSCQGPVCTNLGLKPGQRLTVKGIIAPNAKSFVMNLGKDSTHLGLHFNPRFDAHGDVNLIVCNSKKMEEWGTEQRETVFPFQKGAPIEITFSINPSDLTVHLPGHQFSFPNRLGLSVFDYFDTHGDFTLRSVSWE
Description: Inhibition of binding of biotinylated chicken galectin-1B to surface immobilized asialofetuin by solid phase assay. Put shortly:
as §1

Experiment [5] can be described thus: Inhibition of binding of biotinylated chicken galectin-2 to surface immobilized asialofetuin by solid phase assay. More on the design: species or system Gallus gallus. Put shortly:
as §1

Experiment [6] concerns the target T2, Beta-galactoside-binding lectin. Description: Inhibition of binding of biotinylated chicken galectin-1B to surface immobilized asialofetuin by solid phase assay relative to free lactose. Put shortly: as §1
A short description of experiment [7]: Inhibition of binding of biotinylated chicken galectin-8S to surface immobilized asialofetuin by solid phase assay. More on the design: species or system Gallus gallus. Put shortly:
as §1

Experiment [8] in a line: Inhibition of binding of biotinylated chicken galectin-8N to surface immobilized asialofetuin by solid phase assay. More on the design: species or system Gallus gallus. The method, boiled down:
as §1

Experiment [9] can be described thus: Inhibition of binding of biotinylated chicken galectin-2 to surface immobilized asialofetuin by solid phase assay relative to free lactose. More on the design: species or system Gallus gallus. The method, boiled down:
as §1

Experiment [10] is described as follows: Inhibition of binding of biotinylated chicken galectin-8L to surface immobilized asialofetuin by solid phase assay relative to free lactose. More on the design: species or system Gallus gallus. The method, boiled down:
as §2

The target in experiment [11] is T1, Galectin-3. The experiment is described as follows: Inhibition of binding of biotinylated truncated chicken galectin-3 to surface immobilized asialofetuin by solid phase assay. The method, boiled down:
as §2

The test system of another experiment is SW480. The experiment is described as follows: Inhibition of binding of biotinylated Erythrina crista-galli agglutinin to SW480 cells at 0.2 mM by cytofluorometry. It counts as cell-based. Put shortly: (§3)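 Labeled lectin, with or without inhibitor, was incubated with aliquots of cell suspensions from the same passage: human SW480 colon adenocarcinoma cells for Erythrina agglutinin, CHO cells for the galectins. Binding was quantified by cytofluorometry as % positive cells and mean fluorescence intensity. Readings were normalized between a lectin-only control (100%) and a no-lectin background (0%). Runs were done in triplicate across at least three independent series.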

Experiment [12] is described as follows: Inhibition of binding of biotinylated chicken galectin-8N to surface immobilized asialofetuin by solid phase assay relative to free lactose. More on the design: species or system Gallus gallus. The method, boiled down: as §1
Experiment [13] is described as follows: Inhibition of binding of biotinylated Viscum album agglutinin to surface immobilized asialofetuin by solid phase assay. Put shortly: as §1
Experiment [14] in a line: Inhibition of binding of biotinylated chicken galectin-1A to surface immobilized asialofetuin by solid phase assay. More on the design: species or system Gallus gallus. Put shortly: as §1
Another experiment has as its system CHO. The experiment is described as follows: Inhibition of binding of biotinylated chicken galectin-8S to CHO cells at 1 mM by cytofluorometry. It counts as cell-based. The settings on record: Gallus gallus. Put shortly:
as §3

Experiment [15] can be described thus: Inhibition of binding of biotinylated chicken galectin-1A to surface immobilized asialofetuin by solid phase assay relative to free lactose. More on the design: species or system Gallus gallus. The method, boiled down:
as §1

A short description of experiment [16]: Inhibition of binding of biotinylated Erythrina crista-galli agglutinin to surface immobilized asialofetuin by solid phase assay. The method, boiled down: as §2
Experiment [17] in a line: Inhibition of binding of biotinylated chicken galectin-8S to surface immobilized asialofetuin by solid phase assay relative to free lactose. More on the design: species or system Gallus gallus. The method, boiled down: as §1
Experiment [18] addresses T3, Galectin-3 (Gallus gallus) (UniProt A4GTP0).
T3 sequence (whole entry): T1 sequence (A4GTP0 whole entry)
Description: (§4) Inhibition of binding of biotinylated truncated chicken galectin-3 to CHO cells at 2 mM by cytofluorometry. Type of experiment: cell-based. The method, boiled down:
as §3

Experiment [19] in a line: Inhibition of binding of biotinylated chicken galectin-8L to surface immobilized asialofetuin by solid phase assay. More on the design: species or system Gallus gallus. Put shortly: as §1
The target of experiment [20] is T3, Galectin-3 (Gallus gallus). The conditions noted are these: CHO, 0.25 mM.
Experiment [21] is described as follows: Inhibition of binding of biotinylated Erythrina crista-galli agglutinin to surface immobilized asialofetuin by solid phase assay relative to free lactose. The method, boiled down:
as §1

Experiment [22] deals with T1, Galectin-3. The experiment is described as follows: Inhibition of binding of biotinylated chicken galectin-3 to surface immobilized asialofetuin by solid phase assay. Put shortly:
as §2

The target of experiment [23] is Galectin-3 (Gallus gallus) (UniProt A4GTP0). The description is as §4. Type of experiment: cell-based. The method, boiled down:
as §3
This is another data set of the same source.

Experiment [24] has the same target. The experiment is described as follows: (§5) Inhibition of binding of biotinylated chicken galectin-3 to CHO cells at 1 mM by cytofluorometry. It counts as cell-based. Put shortly:
as §3

Experiment [25] deals with T3, Galectin-3 (Gallus gallus). The description is as §5. Type of experiment: cell-based. The method, boiled down:
as §3
This is another data set of the same source.

With `OC[C@H]1O[C@@H](O[C@H]2[C@H](O)[C@@H](O)[C@H](n3cc(-c4ccc(-c5cn([C@@H]6O[C@H](CO)[C@@H](O[C@@H]7O[C@H](CO)[C@H](O)[C@H](O)[C@H]7O)[C@H](O)[C@H]6O)nn5)cc4)nn3)O[C@@H]2CO)[C@H](O)[C@@H](O)[C@H]1O`, the relative potency at Galectin-3 [1] came to 15.7; in experiment [2], 4.6; in experiment [6] it was 2.7; in experiment [9], 5; in experiment [12], 3.2; in experiment [15], 2.3. The compound further had a relative potency in experiment [21] of 1.8. Besides, the IC50 at Galectin-3 [3] turned out to be 1.5 mM; in experiment [4] it was 1.5 mM; in experiment [5], 1.2 mM; in experiment [7], 0.7 mM; in [8] it was 0.5 mM; in experiment [10], 2.8 mM. Moreover, the IC50 on Galectin-3 [11] amounted to 3.1 mM; in [13], 0.13 mM; in experiment [14], 0.22 mM; in experiment [16], 0.6 mM; in [17] it was 2.6 mM; in experiment [19], 1.8 mM. The compound also came in with an IC50 at Galectin-3 [22] of 0.07 mM. Besides, the inhibition with SW480 came out at 85%; in the experiment with CHO it was 34%; in experiment [18], 44%; in experiment [20] it was 39%.

Consider `O=C1NCc2ccc(cc2)CNC(=O)[C@@H]2O[C@@H](C/C=C/C[C@H]3O[C@H]1[C@@H](OCc1cn([C@@H]4O[C@H](CO)[C@@H](O[C@@H]5O[C@H](CO)[C@H](O)[C@H](O)[C@H]5O)[C@H](O)[C@H]4O)nn1)[C@H](OCc1ccccc1)[C@H]3OCc1ccccc1)[C@@H](OCc1ccccc1)[C@H](OCc1ccccc1)[C@H]2OCc1cn([C@@H]2O[C@H](CO)[C@@H](O[C@@H]3O[C@H](CO)[C@H](O)[C@H](O)[C@H]3O)[C@H](O)[C@H]2O)nn1`, for which the relative potency on Galectin-3 [1] was determined as 13.8; in experiment [2], 2.5; in experiment [6] it was 6.7; in experiment [9], 8.6; in [12], 5.3; in [15], 0.3. Also, in [21], the relative potency was determined as 1.4. Moreover, the IC50 at Galectin-3 [3] was 0.8 mM; in [4] it was 0.6 mM; in experiment [5], 0.7 mM; in experiment [7], 0.4 mM; in [8], 0.3 mM; in [10], 8.3 mM. Moreover, the half-maximal inhibitory concentration (IC50) on Galectin-3 [11] was 5.3 mM; in experiment [13] it was 0.24 mM; in experiment [14] it was 1.6 mM; in experiment [16] it was 0.8 mM; in experiment [17], 4.5 mM; in [19] it was 0.6 mM. Also, the IC50 at Galectin-3 [22] turned out to be 0.08 mM. In the experiment on SW480, this compound returned an inhibition of 88%.

Take `C=CC[C@@H]1O[C@@H](C(=O)NCc2ccc(CNC(=O)[C@H]3O[C@H](CC=C)[C@H](OCc4ccccc4)[C@@H](OCc4ccccc4)[C@@H]3OCc3cn([C@@H]4O[C@H](CO)[C@@H](O[C@@H]5O[C@H](CO)[C@H](O)[C@H](O)[C@H]5O)[C@H](O)[C@H]4O)nn3)cc2)[C@H](OCc2cn([C@@H]3O[C@H](CO)[C@@H](O[C@@H]4O[C@H](CO)[C@H](O)[C@H](O)[C@H]4O)[C@H](O)[C@H]3O)nn2)[C@@H](OCc2ccccc2)[C@@H]1OCc1ccccc1`: the relative potency was 78.6 on Galectin-3 [1]; 0.5 in experiment [2]; 8.7 in experiment [6]; 9.2 in experiment [9]; 4 in experiment [12]; 0.5 in [15]. The same compound had a relative potency in experiment [21] of 0.8. Besides, the half-maximal inhibitory concentration (IC50) on Galectin-3 [3] stood at 0.9 mM; in experiment [4], 0.46 mM; in experiment [5], 0.65 mM; in [7], 3 mM; in [8] it was 0.4 mM; in experiment [10] it was 2.1 mM. For the same compound, the IC50 at Galectin-3 [11] worked out at 5 mM; in experiment [13] it was 1.3 mM; in experiment [14] it was 1.4 mM; in experiment [16], 1.3 mM; in [17], 0.6 mM; in [19], 2.4 mM. On Galectin-3 [22], this compound gave an IC50 of 0.014 mM.

“LACTOSE, ANHYDROUS [listing 1 of 2 here]”: the IC50 in [5] is 6 mM; in experiment [7], 1.8 mM; in experiment [8] it was 1.6 mM; in experiment [13] it was 0.6 mM; in experiment [14], 0.5 mM; in experiment [19], 5 mM.

For the compound “LACTOSE, ANHYDROUS [listing 2 of 2 here]”, the inhibition in the experiment on SW480 amounted to 86%; in the experiment on CHO it was 39%; in experiment [23] it was 67%; in experiment [24] it was 75%.

As to `O=C(/C=C/C(=O)N[C@@H]1O[C@H](CO)[C@@H](O[C@@H]2O[C@H](CO)[C@H](O)[C@H](O)[C@H]2O)[C@H](O)[C@H]1O)N[C@@H]1O[C@H](CO)[C@@H](O[C@@H]2O[C@H](CO)[C@H](O)[C@H](O)[C@H]2O)[C@H](O)[C@H]1O`, the IC50 in experiment [4] stood at 1.3 mM; in [5] it was 1.4 mM; in experiment [7], 2.5 mM; in experiment [8], 0.8 mM; at Galectin-3 [11], 4.2 mM; in [13], 0.55 mM. The IC50 in experiment [14] was found to be 0.36 mM; in [16], 1.2 mM; in [17] it was 0.7 mM; in [19], 4.5 mM; on Galectin-3 [22] it was 0.6 mM. Also, the inhibition with SW480 is 89%; in the experiment with CHO, 70%; in [18], 47%; in experiment [25], 45%.

For the origin of these results see ChEMBL document CHEMBL2202999, “Synthesis of bivalent lactosides and their activity as sensors for differences between lectins in inter- and intrafamily comparisons” (Bioorg Med Chem Lett, 2012).
